# Screens (PubChem)
# Rows were chosen to be rich in hits. Some 0.77% of all compounds tested hit in one or more screens of this group.
# mIAP block: inhibitors of mouse IAP, primary screen, biochemical, luminescence, uHTS; purified mouse IAP, CDP-Star luminescence, 30 min; inhibition, % at 10 µM; 0.2% of 330,000 active; AID 2806, 2010;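 active = inhibition of at least 40% at 10 µM in the primary screen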;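 also: plate controls were DMSO with enzyme for no effect and no enzyme wells for full effect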
# bIAP inh: bovine intestinal alkaline phosphatase inhibitors, primary screen, selectivity assay for TNAP inhibitor project, biochemical, bovine IAP, CDP-star luminescence. alkaline phosphatase, intestinal [Bos taurus]. purified bovine IAP, 30 min. inhibition, % at 20 µM. 190,000 tested, under 10 active. AID 1019, 2008;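 active = over 50% inhibition of intestinal alkaline phosphatase at 20 µM in the single-dose screen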
#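 Assay system: bovine IAP enzyme; medium: DEA buffer 100 mM, pH 9.8, with MgCl2 1.0 mM, ZnCl2 0.02 mM; doses: 20 µM single dose; incubation: enzyme reaction for 30 min at room temperature; detection: CDP-star luminescence signal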
# hIAP inh: human IAP inhibitors, primary screen, biochemical, luminescence, uHTS; Intestinal-type alkaline phosphatase (Homo sapiens), P09923; purified IAP, CDP-Star luminescence, 30 min; inhibition, % at 10 µM; 0.12% of 330,000 active;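 active = inhibition reaching a set limit with compound at 10 µM in the primary screen, cut at about 35% in these data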;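 also: plate controls were DMSO wells with enzyme for no effect and no-enzyme buffer wells for full effect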
# Target sequence (P09923 whole entry, looked up): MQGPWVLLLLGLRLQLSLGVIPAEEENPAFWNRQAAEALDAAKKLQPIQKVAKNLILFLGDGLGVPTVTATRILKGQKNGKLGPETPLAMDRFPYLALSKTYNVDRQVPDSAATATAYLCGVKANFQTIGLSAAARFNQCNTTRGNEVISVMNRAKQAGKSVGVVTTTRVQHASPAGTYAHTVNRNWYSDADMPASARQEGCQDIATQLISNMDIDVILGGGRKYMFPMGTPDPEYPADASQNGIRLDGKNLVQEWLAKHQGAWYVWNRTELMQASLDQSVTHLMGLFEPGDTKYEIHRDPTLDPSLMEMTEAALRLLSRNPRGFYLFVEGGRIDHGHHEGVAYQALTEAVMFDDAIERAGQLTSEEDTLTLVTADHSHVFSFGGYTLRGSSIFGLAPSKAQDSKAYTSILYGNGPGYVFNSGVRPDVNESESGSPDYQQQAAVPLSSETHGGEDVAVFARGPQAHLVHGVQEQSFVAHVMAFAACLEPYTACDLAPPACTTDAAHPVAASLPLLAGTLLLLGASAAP
# bIAP act: bovine intestinal alkaline phosphatase activators, primary screen, biochemical, bovine IAP, CDP-star luminescence; alkaline phosphatase, intestinal [Bos taurus]; purified bovine IAP, 30 min; active compounds read high; fold of DMSO-control signal, blank-subtracted; activation factor at 20 µM; 0.17% of 200,000 active; AID 1016, 2008;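 active = activation factor of 2 or more at 20 µM, a signal rise over negative controls twice the positive control's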
# hIAP act: human IAP activators, primary screen, biochemical, luminescence, uHTS | purified human IAP, CDP-Star luminescence, 30 min; active compounds read high; 1 = vehicle-only enzyme, 0 = enzyme-free background | activation factor at 10 µM | AID 2524, 2010 | 0.16% of 330,000 active | Intestinal-type alkaline phosphatase (Homo sapiens), P09923;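 active = activation factor of the enzyme at least 2-fold when tested at 20 µM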
# mIAP activ: activators of mouse IAP, primary screen, biochemical, luminescence, uHTS. intestinal alkaline phosphatase [Mus musculus]. muIAP, CDP-Star luminescence, 30 min; active compounds read high; 1 = vehicle-only enzyme signal, 0 = enzyme-free wells. activation factor at 10 µM. 0.24% of 330,000 active;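 active = activation factor of at least 2 at 20 µM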
#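 System: mouse IAP enzyme. Reagent: CDP-Star chemiluminescent phosphatase substrate. Benchmarks: DMSO wells, no-enzyme wells. Times: 30 min enzyme-substrate-compound incubation at room temperature. Detection: luminescence from enzymatic CDP-Star hydrolysis. Doses: test compounds delivered from DMSO solution.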
# * marks the source's active call; other numbers are inactive results; i = inactive; / = no result shown.
SMILES,mIAP block,bIAP inh,hIAP inh,bIAP act,hIAP act,mIAP activ
Cc1c(CCOC(=O)c2cccc([N+](=O)[O-])c2)sc[n+]1CC(=O)c1ccccc1,42.8*,/,15.2,0.4,0.848,0.572
Cn1nc(C(=O)NC2CCCCC2)c2ccccc2c1=O,3.9,3.5,12.5,1,0.875,0.961
Cn1cccc1CC(=O)NNC(=S)Nc1ccc(Cl)cc1,4.1,-4.2,-110.1,1,2.1*,0.959
CCN1C(=O)/C(=C/C=C2/SCCN2C)SC1=S,48.3*,13.3,9.2,0.9,0.908,0.517
CN(C)Cc1ccccc1Sc1ccc2c(c1)CCCC2,-1.1,/,-11.4,/,1.11,1.01
CC(=O)Nc1ccc(C(=O)NC2CCSc3ccccc32)cc1 (configuration not stated),0.1,/,7.9,/,0.921,0.999
O=C(CNc1cccc(Cl)c1)NNC(=S)NCc1ccccc1,6.3,0.4,-67.0,1,1.67,0.937
CC(=O)c1ccc(N(C(=O)c2ccco2)C(C(=O)NC2CCCC2)c2cccs2)cc1 (configuration not stated),6.1,/,3.2,/,0.968,0.939
O=C(Nc1ccccc1)Nc1ccc(Br)c(Cl)c1,-234.4,0.1,-28.8,1,1.29,3.34*
Cc1cc(-c2csc(NC(=O)c3ccc(=O)[nH]c3)n2)c(C)n1Cc1ccccc1,38.2,-8.3,3.2,1.1,0.968,0.618
C[C@@H]1CN([C@H](C)CO)C(=O)c2cc(NC(=O)Nc3ccc(F)cc3)ccc2O[C@H]1CN(C)C(=O)Nc1ccc(C(F)(F)F)cc1,-103.4,/,-6.9,/,1.07,2.03*
Cc1ccc(-n2ncc3c(NCc4ccco4)ncnc32)c(C)c1,-9.3,11.4,-19.3,0.9,1.19,1.09
CC(C)COc1ccc(CNC(=S)NCc2ccccc2)cc1,-273.8,34.8,-5.0,0.7,1.05,3.74*
CCn1cc(/C=N\NC(=O)c2ccc3c(c2)c(C)c(C)n3Cc2ccccc2)c(C)n1,-73.2,-324.9,7.5,4.2*,0.925,1.73
Fc1cccc(/C=N/Nc2ncnc3nc[nH]c23)c1,-10.1,0.5,-97.4,1,1.97,1.1
COc1ccccc1N1CCN(S(=O)(=O)c2cc(-c3cc(C)no3)ccc2C(C)C)CC1,2.6,/,16.1,/,0.839,0.974
COc1ccc(Br)cc1/C=N/N1C(=O)CSC1=S,19.1,/,-7.6,/,1.08,0.809
COc1cccc(SCc2noc(C(=O)NCCC(C)C)c2C(=O)NCCC(C)C)c1,3.5,/,-7.7,/,1.08,0.965
COCc1nnc(NC(=O)c2ccccc2[N+](=O)[O-])s1,-1.2,-51.7,7.5,1.5,0.925,1.01
NC1=NC2(CCC(c3ccccc3)CC2)n2c(nc3ccccc32)N1 (configuration not stated),-56.2,-191.8,-42.8,2.9*,1.43,1.56
CCOc1ccc(N(CC(=O)Nc2ccc(C)c(C)c2)S(=O)(=O)c2c(C)noc2C)cc1,-108.2,8.5,-4.1,0.9,1.04,2.08*
Fc1cc(NC(=S)NCc2ccc(CNC(=S)Nc3ccc(Cl)c(F)c3)cc2)ccc1Cl,-111.5,/,-14.8,/,1.15,2.12*
CN(C)c1ccc(/C=C(/C(=O)c2ccc(Cl)cc2Cl)n2cncn2)cc1,41.9*,5.9,25.1,0.9,0.749,0.581
COC(=O)c1ccccc1N1C(=O)C2C(C1=O)[C@H]1C=C[C@@H]2C1 (some centres not stated),50.3*,11.0,4.2,0.9,0.958,0.497
O=C(c1cc(C2CC2)nn1-c1ccccc1)N1CCN(c2ccccn2)CC1,2.4,/,-20.7,/,1.21,0.976
SMILES,mIAP block,bIAP inh,hIAP inh,bIAP act,hIAP act,mIAP activ
CSC1=C(C#N)C(c2ccccc2)C(C(C)=O)=C(C)N1 (configuration not stated),1.4,7.7,6.9,0.9,0.931,0.986
CCCCN(C(=O)c1ccc(Cl)c(S(=O)(=O)N2CCOCC2)c1)c1c(N)n(CCC)c(=O)[nH]c1=O,-1.5,/,-8.3,/,1.08,1.01
COc1ccc(-c2csc(NC(=S)NC(=O)c3ccccc3)n2)cc1Br,9.7,/,-17.9,/,1.18,0.903
COc1cccc(NCc2cc3c(C(C)(C)C)nn(-c4ccccc4)c3[nH]c2=O)c1,-8.5,-280.5,-3.1,3.8*,1.03,1.08
S=C(NCCN(C1CCCCC1)C1CCCC1)Nc1cccc(Cl)c1,-101.9,/,-11.7,/,1.12,2.02*
O=C(Nc1ccc(F)cc1)Nc1cccc(Br)c1,-198.9,/,-1.0,/,1.01,2.99*
CC(NC(=O)Nc1ccc(Cl)cc1)C(c1cccs1)N1CCOCC1 (configuration not stated),-137.4,-20.1,-19.4,1.2,1.19,2.37*
C/C(CC(=O)NC(C)C)=N\NC(=O)COc1cc(C)c(Br)cc1Br,-2.5,-159.3,6.0,2.6*,0.94,1.02
COc1ccc(-c2nn(-c3ccccc3)cc2C(=O)NCCCn2ccnc2)cc1,-46.2,-125.2,8.6,2.3*,0.914,1.46
COc1ccc(-n2cc(CNCc3cccnc3)c(-c3cccc(F)c3)n2)cc1,1.7,-6.6,6.3,1.1,0.937,0.983
CCN(CC)C(=O)Oc1cc(=O)n2c3c(cccc13)CCC2,10.4,13.3,3.9,0.9,0.961,0.896
CCOc1ccccc1C(=O)NC1CC2CCCC(C1)N2Cc1nnnn1Cc1ccco1 (configuration not stated),7.8,4.0,-1.3,1,1.01,0.922
O=C(CSC(=S)N1CCN(c2ccccc2)CC1)Nc1nc(-c2ccccc2)c(-c2ccccc2)o1,9.1,-123.4,-10.6,2.2*,1.11,0.909
O=C(COc1ccc(Cl)cc1)OCC(=O)c1ccc[nH]1,-14.7,/,-8.9,/,1.09,1.15
COCCN(C(=O)COC(=O)CCOc1ccccc1)c1c(N)n(Cc2ccccc2)c(=O)[nH]c1=O,-2.6,/,-10.3,/,1.1,1.03
O=c1c(O[C@H]2O[C@@H](CO)[C@H](O)[C@@H](O)[C@@H]2O)c(-c2ccc(O)cc2)oc2cc(O)cc(O)c12,-2.8,/,2.1,/,0.979,1.03
Fc1ccc(CNC(=S)NCc2ccc(F)cc2)cc1,-47.8,/,-3.3,/,1.03,1.48
CC1CCCCC1NC(=S)Nc1ccc(Cl)cc1Cl (configuration not stated),-177.8,-2.3,-5.3,1,1.05,2.78*
CCOC(=O)c1sc(NC(=O)Nc2ccccc2)cc1C,-70.7,-21.6,-18.0,1.2,1.18,1.71
CN(C)/C=C/c1oc2ccc(O)cc2c1[N+](=O)[O-],25.5,17.1,46.3*,0.8,0.537,0.745
C[C@@H]1O[C@@H](Oc2c(-c3cc(O)c(O)c(O)c3)oc3cc(O)cc(O)c3c2=O)[C@H](O)[C@H](O)[C@H]1O,12.7,-14.6,-10.7,1.1,1.11,0.873
COc1ccc(/C=C(/C(=O)c2ccc(Cl)cc2Cl)n2cncn2)cc1,2.8,8.6,-4.5,0.9,1.04,0.972
O=C(CCC1CCCCC1)Nc1nccs1,3.8,15.8,-8.6,0.8,1.09,0.962
